Results on 20 compounds are retold here after ChEMBL document CHEMBL3596132, “Antiproliferative activity of O4-benzo[c]phenanthridine alkaloids against HCT-116 and HL-60 tumor cells” (Bioorg Med Chem Lett, 2015).

SMILES strings stand for the structures. A value given as a limit tells only on which side of the number the result lay.

What all share (format): functional, cell-based
One assay relates to HCT-116. The assay is described as follows: Antiproliferative activity against human HCT116 cells assessed as inhibition of cell viability after 48 hrs by MTT assay. Particulars: HCT-116, 48 h. The gist of the method: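 HCT-116 cells seeded at 2.0 × 10^3 per well and allowed to attach for 24 h at 37 °C, 5% CO2. Agents were added in FBS-containing medium for 48 h. MTT (5 mg/mL in PBS stock) was then added for 4 h, formazan dissolved in DMSO, and absorbance read at 570 nm. Viability expressed as percent of untreated controls; IC50 reported.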

The test system of the next assay is HL-60. The assay is described as follows: Antiproliferative activity against human HL60 cells assessed as inhibition of cell viability after 48 hrs by WST-1 assay. The following applies: HL-60, 48 h. In a few lines:
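WST-1 assay. HL-60 cells were seeded at 1.0 × 10^4 per well in FBS-containing medium together with test agents and incubated 48 h. Absorbance read at 415 nm. Viability expressed as percent of untreated controls; IC50 reported.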
A general note: Formazan colour is commonly taken as a measure of viable cells.

A further assay has as its system HepG2. The experiment in a line: Cytotoxicity against human HepG2 cells.

For orientation: IC50 means the concentration at which inhibition is half-maximal. Regarding `COc1ccc2c(cnc3c4cc5c(cc4ccc23)OCO5)c1O`, the IC50 in the assay with HCT-116 and in the assay on HL-60 was greater than 10 µM throughout.

For `COc1c(O)ccc2c[n+](C)c3c4cc5c(cc4ccc3c12)OCO5`, the concentration for half-maximal inhibition (IC50) in the assay on HCT-116 and in the assay on HL-60 was greater than 10 µM throughout.

Regarding `COc1cc2cnc3c4cc5c(cc4ccc3c2cc1OC)OCO5`, the IC50 in the assay on HCT-116 and in the assay on HL-60 was greater than 10 µM each time.

Consider `COc1ccc2c(c1OC)CN(C)c1c-2ccc2cc3c(cc12)OCO3` [DIHYDROCHELERYTHRINE], for which the IC50 with HCT-116 and in the assay with HL-60 was greater than 10 µM each time.

Regarding `COc1c(O)ccc2cnc3c4cc5c(cc4ccc3c12)OCO5`, the IC50 in the assay with HCT-116 and in the assay on HL-60 was greater than 10 µM in each case.

As for `COc1ccc2c(c1OC)-c1ccc3cc4c(cc3c1N(C)C2)OCO4`, the IC50 with HCT-116 and with HL-60 was greater than 10 µM throughout.

As to `COc1cc2cnc3c4cc5c(cc4ccc3c2cc1O)OCO5`, the IC50 with HCT-116 and in the assay with HL-60 was greater than 10 µM throughout.

With `COc1cc2c[n+](C)c3c4cc5c(cc4ccc3c2cc1O)OCO5`, the IC50 in the assay with HCT-116 is 3.35 µM; in the assay with HL-60, 3.28 µM.

On to `COc1cc2c(cc1O)-c1ccc3cc4c(cc3c1N(C)C2)OCO4`, for which the figures for the IC50 in the assay on HCT-116 and in the assay with HL-60 were 7.28 µM and greater than 10 µM, respectively.

Regarding `COc1cc2c(cnc3c4cc5c(cc4ccc23)OCO5)cc1O`, the IC50 with HCT-116 and in the assay with HL-60 was greater than 10 µM each time.

With `COc1ccc2cnc3c4cc5c(cc4ccc3c2c1OC)OCO5`, the IC50 with HCT-116 and in the assay on HL-60 was greater than 10 µM throughout.

For the compound `COc1ccc2c(c1O)CN(C)c1c-2ccc2cc3c(cc12)OCO3`, the IC50 with HCT-116 was determined as 3.22 µM; in the assay on HL-60, 4.96 µM.

With `COc1cc2c(cc1OC)-c1ccc3cc4c(cc3c1N(C)C2)OCO4`, the IC50 in the assay with HCT-116 stood at 6.61 µM; in the assay on HL-60, 4.51 µM.

As to `COc1ccc2c(cnc3c4cc5c(cc4ccc23)OCO5)c1OC`, the IC50 in the assay on HCT-116 and with HL-60 was greater than 10 µM throughout.

In the case of `COc1ccc2c(c[n+](C)c3c4cc5c(cc4ccc23)OCO5)c1OC` [CHELERYTHRINE CHLORIDE], the IC50 came out at 2.13 µM with HCT-116 and 2.99 µM in the assay on HL-60.

For the compound `COc1ccc2c(c[n+](C)c3c4cc5c(cc4ccc23)OCO5)c1O`, the figures for the IC50 with HCT-116 and in the assay on HL-60 were 1.31 µM and 0.79 µM, respectively.

As for `COc1c(O)ccc2c1-c1ccc3cc4c(cc3c1N(C)C2)OCO4`, the IC50 in the assay with HCT-116 and in the assay on HL-60 was greater than 10 µM throughout.

In the case of `COc1ccc2c[n+](C)c3c4cc5c(cc4ccc3c2c1OC)OCO5`, the IC50 in the assay with HCT-116 was determined as 3.23 µM; in the assay with HL-60 it was 7.82 µM.

Consider `COc1cc2c[n+](C)c3c4cc5c(cc4ccc3c2cc1OC)OCO5` [NITIDINE CHLORIDE], for which the IC50 came to 3.52 µM in the assay on HepG2, 4.42 µM in the assay with HCT-116 and 3.41 µM with HL-60.

`COc1cc2c(cc1O)c[n+](C)c1c3cc4c(cc3ccc21)OCO4`: the IC50 in the assay with HCT-116 and with HL-60 was greater than 10 µM in each case.
